Results taken from ChEMBL document CHEMBL1681759, “Synthesis and biological evaluation of benzimidazole-5-carbohydrazide derivatives as antimalarial, cytotoxic and antitubercular agents” (Bioorg Med Chem, 2011).
≈ marks a conversion by molar mass, not a printed value.

test system: Mycobacterium tuberculosis; assay: Antimycobacterial activity against multidrug-resistant Mycobacterium tuberculosis clinical isolate after 5 days by tetrazolium microplate assay; format: functional; conditions: 120 h
Outline: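 Tetrazolium microplate assay run in 7H9GC broth. DMSO stocks (4 mg/mL) were diluted to final 0.4–25 µg/mL. Isoniazid (0.125–32 µg/mL) and rifampin (0.063–16 µg/mL) were positive controls; inoculum-only and DMSO controls were included. Plates were incubated 5 days at 37 °C, then an MTT-Tween 80 mix was added and incubation continued 24 h at 37 °C. Run in triplicate. MIC = lowest concentration preventing the yellow-to-purple colour change.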

Row | SMILES | MIC [µg/mL]
1 | O=C(O)c1ccc2[nH]c(-c3ccc([N+](=O)[O-])o3)nc2c1 | > 25
2 | O=CNNC(=O)c1ccc2[nH]c(-c3ccc([N+](=O)[O-])o3)nc2c1 | > 25
3 | O=C(NNC(=O)c1ccc2[nH]c(-c3ccc([N+](=O)[O-])o3)nc2c1)c1ccccc1 | 6.25 (≈ 16 µM)
4 | COc1cccc(C(=O)NNC(=O)c2ccc3[nH]c(-c4ccc([N+](=O)[O-])o4)nc3c2)c1 | 25 (≈ 59.3 µM)
5 | COc1ccc(C(=O)NNC(=O)c2ccc3[nH]c(-c4ccc([N+](=O)[O-])o4)nc3c2)cc1OC | 25 (≈ 55.4 µM)
6 | COc1cc(C(=O)NNC(=O)c2ccc3[nH]c(-c4ccc([N+](=O)[O-])o4)nc3c2)cc(OC)c1OC | 25 (≈ 51.9 µM)
7 | O=C(NNC(=O)c1ccc2[nH]c(-c3ccc([N+](=O)[O-])o3)nc2c1)c1cccc(Oc2ccccc2)c1 | 25 (≈ 51.7 µM)
8 | COc1cccc(C(=O)NNC(=O)c2ccc3[nH]c(-c4ccc([N+](=O)[O-])s4)nc3c2)c1 | 25 (≈ 57.2 µM)
9 | COc1cc(C(=O)NNC(=O)c2ccc3[nH]c(-c4ccc([N+](=O)[O-])s4)nc3c2)cc(OC)c1OC | > 25
10 | O=C(NNC(=O)c1cc2ccccc2cc1O)c1ccc2[nH]c(-c3ccc([N+](=O)[O-])s3)nc2c1 | > 25
11 | NNC(=O)c1ccncc1 [ISONIAZID] | 4 (≈ 29.2 µM)
12 | CO[C@H]1/C=C/O[C@@]2(C)Oc3c(C)c(O)c4c(O)c(c(/C=N/N5CCN(C)CC5)c(O)c4c3C2=O)NC(=O)/C(C)=C\C=C\[C@H](C)[C@H](O)[C@@H](C)[C@@H](O)[C@@H](C)[C@H](OC(C)=O)[C@@H]1C [RIFAMPIN] | 2 (≈ 2.43 µM)
